According to ChEMBL document CHEMBL1921745, “CCR2 receptor antagonists: optimization of biaryl sulfonamides to increase activity in whole blood” (Bioorg Med Chem Lett, 2011):

Tests used:
[1] = molecular target: T1, C-C chemokine receptor type 2 (Homo sapiens, UniProt P41597); assay: Antagonist activity at human CCR2 receptor expressed in CHO cells assessed as inhibition of MCP1-induced [35S]-GTPgammaS binding after 3 hrs in presence of 5% human serum albumin; assay type: functional, cell-based
Method in brief: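 GTPγS functional assay at CCR2 run side by side with the HSA-free primary assay. HSA present at 0.2% w/v, described as 5% of physiological concentration.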
Target sequence in this assay (P41597 whole entry): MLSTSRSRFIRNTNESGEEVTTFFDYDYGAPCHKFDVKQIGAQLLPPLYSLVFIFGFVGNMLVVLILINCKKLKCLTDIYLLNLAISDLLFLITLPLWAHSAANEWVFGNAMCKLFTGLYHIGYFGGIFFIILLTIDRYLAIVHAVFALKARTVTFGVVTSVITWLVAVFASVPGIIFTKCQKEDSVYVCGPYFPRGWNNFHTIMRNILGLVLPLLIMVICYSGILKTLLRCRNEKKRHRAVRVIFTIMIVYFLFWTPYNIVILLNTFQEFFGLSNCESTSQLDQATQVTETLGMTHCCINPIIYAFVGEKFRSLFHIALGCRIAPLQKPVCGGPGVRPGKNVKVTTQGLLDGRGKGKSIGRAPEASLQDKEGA

[2] = molecular target: T1, C-C chemokine receptor type 2; assay: Ratio of IC50 for human CCR2 receptor in presence of 5% human serum to IC50 for human CCR2 receptor
Target sequence in this assay (P41597 whole entry, looked up): as the sequence (P41597 whole entry) above

[3] = molecular target: T1, C-C chemokine receptor type 2; assay: Antagonist activity at human CCR2 receptor expressed in CHO cells assessed as inhibition of MCP1-induced [35S]-GTPgammaS binding after 3 hrs; assay type: functional, cell-based
Target sequence in this assay (P41597 whole entry): as above

[4] = molecular target: T1, C-C chemokine receptor type 2; assay: Antagonist activity at CCR2 receptor in human whole blood assessed as inhibition of MCP-1 induced monocyte shape change pretreated for 15 mins before MCP-1 challenge measured after 5 mins by flow cytometry; assay type: functional, tissue-based; details: read-out: pA2 (converted)
Method in brief: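 Fresh blood from healthy human donors, preincubated 15 minutes with antagonist, then stimulated 5 minutes with a range of MCP-1 concentrations. Samples fixed rapidly and analysed by flow cytometry for increase in monocyte side scatter, plotted against MCP-1 concentration. pA2 derived by comparison with the MCP-1 dose response in vehicle-treated blood.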
Target sequence in this assay (P41597 whole entry): as above

[5] = Clearance in rat at 1 mg/kg, iv and 2 mg/kg, po; assay type: ADME, organism-based; details: in vivo
[6] = Half life in rat at 1 mg/kg, iv and 2 mg/kg, po; assay type: ADME, organism-based; details: in vivo
[7] = Cmax in satellite C57BL/6 mouse at 40 mg/kg, po; assay type: ADME, organism-based; parameters: dose 40 mg/kg, route oral; details: in vivo
Method in brief: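 Female C57Bl/6 satellite mice from the peritonitis study were given 40 mg/kg orally, with blood levels followed over about 7 hours.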

[8] = molecular target: T2, C-C chemokine receptor type 4 (Homo sapiens, UniProt P51679); assay: Antagonist activity at CCR4; assay type: functional
T2 sequence (P51679 whole entry): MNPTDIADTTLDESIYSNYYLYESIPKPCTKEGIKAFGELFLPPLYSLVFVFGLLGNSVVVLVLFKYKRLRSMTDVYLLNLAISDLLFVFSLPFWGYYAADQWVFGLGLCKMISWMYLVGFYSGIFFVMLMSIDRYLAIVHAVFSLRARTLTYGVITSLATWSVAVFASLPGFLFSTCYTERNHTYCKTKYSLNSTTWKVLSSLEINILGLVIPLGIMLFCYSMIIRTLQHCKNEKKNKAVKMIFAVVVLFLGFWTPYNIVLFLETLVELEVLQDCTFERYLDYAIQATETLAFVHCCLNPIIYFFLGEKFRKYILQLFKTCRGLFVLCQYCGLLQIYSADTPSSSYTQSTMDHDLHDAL

[9] = Cmax in rat at 1 mg/kg, iv and 2 mg/kg, po; assay type: ADME, organism-based; details: in vivo
[10] = Lipophilicity, log D of the compound; assay type: physicochemical; details: octanol/water
[11] = Volume of distribution at steady state in rat at 1 mg/kg, iv and 2 mg/kg, po; assay type: ADME, organism-based; details: in vivo, read-out: Vdss
[12] = test system: Mus musculus; assay: Reduction of monocyte recruitment in CCR2 deficient C57BL/6 mouse thioglycolate-induced peritonitis model at 40 mg/kg, po administered 3 hrs before thioglycolate challenge relative to control; assay type: functional; parameters: scale not given: the % may be the effect or the level left; details: in the assay text read “humanized CCR2 knock-in” for “CCR2 deficient”
Method in brief: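 Thioglycolate-induced peritonitis model in humanized CCR2 knock-in mice. Antagonist given orally at 40 mg/kg and monocyte recruitment compared with a vehicle group.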

[13] = molecular target: T3, C-C chemokine receptor type 1 (Homo sapiens, UniProt P32246); assay: Antagonist activity at CCR1; assay type: functional
T3 sequence (P32246 whole entry): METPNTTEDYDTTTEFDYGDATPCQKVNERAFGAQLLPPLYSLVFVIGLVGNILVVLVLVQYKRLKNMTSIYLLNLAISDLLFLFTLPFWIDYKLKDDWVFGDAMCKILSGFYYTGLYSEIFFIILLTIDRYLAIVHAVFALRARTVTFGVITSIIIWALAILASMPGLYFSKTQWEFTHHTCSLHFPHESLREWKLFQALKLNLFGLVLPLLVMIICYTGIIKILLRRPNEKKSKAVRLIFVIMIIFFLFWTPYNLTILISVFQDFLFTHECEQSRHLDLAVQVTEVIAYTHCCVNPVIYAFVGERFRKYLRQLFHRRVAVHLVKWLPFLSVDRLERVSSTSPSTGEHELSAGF

[14] = Oral bioavailability in rat at 2 mg/kg; assay type: ADME, organism-based; details: in vivo
[15] = molecular target: Voltage-gated inwardly rectifying potassium channel KCNH2 (Homo sapiens, UniProt Q12809); assay: Inhibition of human ERG
Chain of Voltage-gated inwardly rectifying potassium channel KCNH2 (Q12809 whole entry): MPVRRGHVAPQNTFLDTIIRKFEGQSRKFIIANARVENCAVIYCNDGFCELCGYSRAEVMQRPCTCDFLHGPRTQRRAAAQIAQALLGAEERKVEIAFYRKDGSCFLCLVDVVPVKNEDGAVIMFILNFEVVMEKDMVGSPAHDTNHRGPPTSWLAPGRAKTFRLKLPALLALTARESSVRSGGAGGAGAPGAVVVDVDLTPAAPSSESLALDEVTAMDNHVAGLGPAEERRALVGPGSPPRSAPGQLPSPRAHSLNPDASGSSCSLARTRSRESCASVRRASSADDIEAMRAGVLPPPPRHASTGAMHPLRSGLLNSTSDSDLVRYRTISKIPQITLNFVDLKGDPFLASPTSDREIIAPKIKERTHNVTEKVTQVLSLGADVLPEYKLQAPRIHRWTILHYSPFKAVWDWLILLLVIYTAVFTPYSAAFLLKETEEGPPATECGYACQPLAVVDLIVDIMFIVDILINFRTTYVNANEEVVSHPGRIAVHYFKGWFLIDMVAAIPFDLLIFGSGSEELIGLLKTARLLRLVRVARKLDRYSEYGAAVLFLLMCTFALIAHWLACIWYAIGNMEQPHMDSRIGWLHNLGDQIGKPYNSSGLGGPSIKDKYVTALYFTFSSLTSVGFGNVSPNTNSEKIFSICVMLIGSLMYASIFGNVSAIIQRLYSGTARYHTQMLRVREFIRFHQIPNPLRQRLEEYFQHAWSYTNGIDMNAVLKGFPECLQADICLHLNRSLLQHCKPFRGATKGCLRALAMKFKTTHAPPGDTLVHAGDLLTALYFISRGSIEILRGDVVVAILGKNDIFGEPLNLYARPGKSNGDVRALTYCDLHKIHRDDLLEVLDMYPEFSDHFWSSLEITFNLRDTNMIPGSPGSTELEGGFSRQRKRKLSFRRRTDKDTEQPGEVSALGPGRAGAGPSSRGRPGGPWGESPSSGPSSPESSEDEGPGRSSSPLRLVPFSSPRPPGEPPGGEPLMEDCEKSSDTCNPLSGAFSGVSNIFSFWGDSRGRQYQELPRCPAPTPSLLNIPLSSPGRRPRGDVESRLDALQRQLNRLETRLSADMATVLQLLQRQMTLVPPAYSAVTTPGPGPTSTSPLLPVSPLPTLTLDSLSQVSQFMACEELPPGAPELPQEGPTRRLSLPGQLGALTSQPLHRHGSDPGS

[16] = Half life in rat at 1 mg/kg, iv and 1.5 mg/kg, po; assay type: ADME, organism-based; details: in vivo
[17] = Cmax in rat at 1 mg/kg, iv and 1.5 mg/kg, po; assay type: ADME, organism-based; details: in vivo
[18] = Volume of distribution at steady state in rat at 1 mg/kg, iv and 1.5 mg/kg, po; assay type: ADME, organism-based; details: in vivo, read-out: Vdss
[19] = Oral bioavailability in rat at 1.5 mg/kg; assay type: ADME, organism-based; details: in vivo
[20] = Clearance in rat at 1 mg/kg, iv and 1.5 mg/kg, po; assay type: ADME, organism-based; details: in vivo

Q: For O=C(NCCN1CCNCC1)c1ccc(Oc2ncc(Cl)cc2NS(=O)(=O)c2ccc(Cl)c(Cl)c2)cc1, which Ki [1] is on record?
A: 251 nM

Q: What about the fold change (FC) [2] of the same molecule?
A: 6

Q: What about the Ki [3] of the same molecule?
A: 40 nM

Q: For O=C(NCCN1CCCCC1)c1ccc(Oc2ncc(Cl)cc2NS(=O)(=O)c2ccc(Cl)c(Cl)c2)cc1, which Ki [1] is on record?
A: 20 nM

Q: And the fold change (FC) [2]?
A: 1.5

Q: What about the Ki [3] of the same molecule?
A: 13 nM

Q: What about the Kb [4] of the same molecule?
A: 1580 nM

Q: For O=C(NCCN1CCCC1)c1cccc(Oc2ncc(Cl)cc2NS(=O)(=O)c2ccc(Cl)c(Cl)c2)c1, which Ki [1] is on record?
A: 1000 nM

Q: What about the fold change (FC) [2] of the same molecule?
A: 10

Q: What about the Ki [3] of the same molecule?
A: 100 nM

Q: For COc1cc(Oc2ccc(C(=O)NCCN3CCCC3)cc2)c(NS(=O)(=O)c2ccc(Cl)c(C(F)(F)F)c2)cc1Cl, which Ki [3] is on record?
A: 4 nM

Q: And the Kb [4]?
A: 398 nM

Q: Which Ki [3] does the source give for Cc1cc(C(=O)NCCN2CCCCC2)ccc1Oc1ccc(Cl)cc1NS(=O)(=O)c1ccc(Cl)c(C(F)(F)F)c1 here?
A: 25 nM

Q: And the Kb [4]?
A: 2510 nM

Q: With O=C(NCCN1CCCC1)c1ccccc1Oc1ncc(Cl)cc1NS(=O)(=O)c1ccc(Cl)c(Cl)c1 as the molecule, how does the Ki [1] read?
A: 2510 nM

Q: And the fold change (FC) [2]?
A: 4

Q: What about the Ki [3] of the same molecule?
A: 631 nM

Q: With COc1cc(C(=O)NCCN2CCCCC2)ccc1Oc1ccc(Cl)cc1NS(=O)(=O)c1ccc(Cl)c(C(F)(F)F)c1 as the molecule, how does the Ki [3] read?
A: 25 nM

Q: And the Kb [4]?
A: 1000 nM

Q: Which Ki [3] does the source give for O=C(NCCN1CCCCC1)c1ccc(Oc2ccc(Cl)cc2NS(=O)(=O)c2ccc(Cl)c(Cl)c2)cc1 here?
A: 63 nM

Q: What about the Kb [4] of the same molecule?
A: 3160 nM

Q: With Cc1cc(Oc2ccc(C(=O)NCCN3CCCCC3)cc2)c(NS(=O)(=O)c2ccc(Cl)c(C(F)(F)F)c2)cc1Cl as the molecule, how does the Ki [3] read?
A: 16 nM

Q: What about the Kb [4] of the same molecule?
A: 1260 nM

Q: For Cc1ncccc1Oc1ncc(Cl)cc1NS(=O)(=O)c1ccc(Cl)c(Cl)c1, which Ki [1] is on record?
A: 1260 nM

Q: And the fold change (FC) [2]?
A: 126

Q: Which Ki [3] does the source give for Cc1cc(C(=O)NCCN2CCCC2)ccc1Oc1ccc(Cl)cc1NS(=O)(=O)c1ccc(Cl)c(C(F)(F)F)c1 here?
A: 8 nM

Q: And the Kb [4]?
A: 501 nM

Q: For O=C(NCCN1CCCCC1)c1ccc(Oc2ccc(Cl)cc2NS(=O)(=O)c2ccc(Cl)c(C(F)(F)F)c2)cc1, which Ki [3] is on record?
A: 10 nM

Q: And the Kb [4]?
A: 631 nM

Q: What does the source list for COc1cc(Oc2ccc(C(=O)NCCN3CCCCC3)cc2)c(NS(=O)(=O)c2ccc(Cl)c(C(F)(F)F)c2)cc1Cl?
A: Ki [3]: 10 nM; Kb [4]: 398 nM

Q: For O=C(NCCN1CCCCC1)c1cccc(Oc2ncc(Cl)cc2NS(=O)(=O)c2ccc(Cl)c(Cl)c2)c1, which Ki [1] is on record?
A: 1260 nM

Q: What about the fold change (FC) [2] of the same molecule?
A: 16

Q: And the Ki [3]?
A: 79 nM

Q: With O=C(NCCN1CCCCC1)c1ccccc1Oc1ncc(Cl)cc1NS(=O)(=O)c1ccc(Cl)c(Cl)c1 as the molecule, how does the Ki [1] read?
A: 1590 nM

Q: And the fold change (FC) [2]?
A: 2

Q: And the Ki [3]?
A: 794 nM

Q: For O=C(NCCN1CCCCC1)c1ccc(Oc2ncc(Cl)cc2NS(=O)(=O)c2ccc(Cl)c(C(F)(F)F)c2)cc1, which clearance [5] is on record?
A: 39 mL/min/kg

Q: What about the half-life [6] of the same molecule?
A: 54 min

Q: And the Cmax [7]?
A: 1520 ng/mL

Q: And the IC50 [8]?
A: > 10 µM

Q: What about the Cmax [9] of the same molecule?
A: 624 ng/mL

Q: And the logD [10]?
A: 3.2

Q: And the Vd [11]?
A: 1.9 L/kg

Q: And the Activity [12]?
A: 54%

Q: What about the Ki [3] of the same molecule?
A: 3 nM

Q: What about the Kb [4] of the same molecule?
A: 398 nM

Q: What about the IC50 [13] of the same molecule?
A: > 25.1 µM

Q: What about the bioavailability [14] of the same molecule?
A: 10%

Q: Which Ki [3] does the source give for Cc1cc(Oc2ccc(C(=O)NCCN3CCCC3)cc2)c(NS(=O)(=O)c2ccc(Cl)c(C(F)(F)F)c2)cc1Cl here?
A: 8 nM

Q: And the Kb [4]?
A: 398 nM

Q: For O=C(NCCN1CCNCC1)c1cccc(Oc2ncc(Cl)cc2NS(=O)(=O)c2ccc(Cl)c(Cl)c2)c1, which Ki [1] is on record?
A: 2510 nM

Q: And the fold change (FC) [2]?
A: 13

Q: What about the Ki [3] of the same molecule?
A: 200 nM

Q: Which results are given for O=C(NCCN1CCCC1)c1ccc(Oc2ccc(Cl)cc2NS(=O)(=O)c2ccc(Cl)c(C(F)(F)F)c2)cc1?
A: Ki [3]: 2 nM; Kb [4]: 501 nM

Q: With COc1cc(C(=O)NCCN2CCCC2)ccc1Oc1ccc(Cl)cc1NS(=O)(=O)c1ccc(Cl)c(C(F)(F)F)c1 as the molecule, how does the IC50 [15] read?
A: 25.1 µM

Q: And the half-life [16]?
A: 234 min

Q: What about the Cmax [17] of the same molecule?
A: 652 ng/mL

Q: What about the Vd [18] of the same molecule?
A: 2.7 L/kg

Q: What about the bioavailability [19] of the same molecule?
A: 37%

Q: And the Cmax [7]?
A: 1970 ng/mL

Q: And the IC50 [8]?
A: > 10 µM

Q: And the logD [10]?
A: 2.3

Q: And the Activity [12]?
A: 56%

Q: What about the clearance [20] of the same molecule?
A: 17 mL/min/kg

Q: And the Ki [3]?
A: 6 nM

Q: And the Kb [4]?
A: 251 nM

Q: What about the IC50 [13] of the same molecule?
A: > 25.1 µM

Q: For O=C(NCCN1CCCC1)c1ccc(Oc2ncc(Cl)cc2NS(=O)(=O)c2ccc(Cl)c(Cl)c2)cc1, which Ki [1] is on record?
A: 63 nM

Q: And the fold change (FC) [2]?
A: 5

Q: What about the Ki [3] of the same molecule?
A: 13 nM

Q: For O=C(NCCN1CCC(F)(F)C1)c1ccc(Oc2ccc(Cl)cc2NS(=O)(=O)c2ccc(Cl)c(C(F)(F)F)c2)cc1, which Ki [3] is on record?
A: 63 nM

Q: What about the Kb [4] of the same molecule?
A: 3980 nM
